Results on nine compounds are retold here after ChEMBL document CHEMBL2029262, “Receptor-ligand interaction-based virtual screening for novel Eg5/kinesin spindle protein inhibitors” (J Med Chem, 2012).

In test [1] the target is T1, Kinesin-like protein KIF11 (Homo sapiens) (UniProt P52732).
T1 sequence (whole entry): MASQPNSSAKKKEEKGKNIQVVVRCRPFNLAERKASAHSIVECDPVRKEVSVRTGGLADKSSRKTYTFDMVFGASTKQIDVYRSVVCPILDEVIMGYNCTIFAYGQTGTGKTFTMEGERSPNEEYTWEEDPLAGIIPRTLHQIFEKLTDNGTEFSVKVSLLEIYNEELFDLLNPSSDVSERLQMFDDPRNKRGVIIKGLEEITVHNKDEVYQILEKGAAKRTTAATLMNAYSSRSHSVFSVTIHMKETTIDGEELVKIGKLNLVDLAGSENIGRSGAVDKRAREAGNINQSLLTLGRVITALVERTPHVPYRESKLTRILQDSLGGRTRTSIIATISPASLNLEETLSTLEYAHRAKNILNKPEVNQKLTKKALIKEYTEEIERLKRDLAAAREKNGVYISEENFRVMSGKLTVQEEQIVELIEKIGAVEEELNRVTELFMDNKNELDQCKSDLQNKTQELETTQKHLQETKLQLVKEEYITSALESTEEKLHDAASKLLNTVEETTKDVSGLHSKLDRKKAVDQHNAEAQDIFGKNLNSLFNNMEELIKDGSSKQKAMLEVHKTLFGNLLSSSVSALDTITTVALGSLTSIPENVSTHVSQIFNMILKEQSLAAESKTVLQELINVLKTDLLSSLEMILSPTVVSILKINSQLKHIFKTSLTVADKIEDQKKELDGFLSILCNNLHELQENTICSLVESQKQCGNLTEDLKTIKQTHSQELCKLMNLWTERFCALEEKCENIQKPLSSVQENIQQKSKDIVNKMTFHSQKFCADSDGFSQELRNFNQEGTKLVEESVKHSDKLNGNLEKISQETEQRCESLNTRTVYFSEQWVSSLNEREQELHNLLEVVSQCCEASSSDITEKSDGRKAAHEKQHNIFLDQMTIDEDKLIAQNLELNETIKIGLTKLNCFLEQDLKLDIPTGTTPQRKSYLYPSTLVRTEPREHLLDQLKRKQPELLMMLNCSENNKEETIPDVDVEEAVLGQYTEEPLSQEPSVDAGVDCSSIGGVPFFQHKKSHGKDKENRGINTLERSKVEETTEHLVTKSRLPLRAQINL
In words: (§1) Inhibition of Eg5 ATPase activity by pyruvate kinase/lactate dehydrogenase-linked assay. On the set-up: concentration or dose not given beside the values. In outline:
(§2)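 Basal steady-state ATPase of 200 nM Eg5 2–368, measured by pyruvate kinase/lactate dehydrogenase coupling in ACES buffer pH 6.9 with Mg acetate, EGTA, EDTA and β-mercaptoethanol, at 25 °C with up to 2.0% DMSO. STLC was the positive control. Each concentration was run in triplicate and reported as mean ± SD to give IC50.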

The target in test [2] is T2, Kinesin-like protein KIF11 (Homo sapiens, UniProt P52732).
T2 sequence (P52732 whole entry): T1 sequence (whole entry)
Described as §1. The method in brief:
as §2

The target of test [3] is T3, Kinesin heavy chain isoform 5C (Homo sapiens, UniProt O60282).
T3 sequence (O60282 whole entry): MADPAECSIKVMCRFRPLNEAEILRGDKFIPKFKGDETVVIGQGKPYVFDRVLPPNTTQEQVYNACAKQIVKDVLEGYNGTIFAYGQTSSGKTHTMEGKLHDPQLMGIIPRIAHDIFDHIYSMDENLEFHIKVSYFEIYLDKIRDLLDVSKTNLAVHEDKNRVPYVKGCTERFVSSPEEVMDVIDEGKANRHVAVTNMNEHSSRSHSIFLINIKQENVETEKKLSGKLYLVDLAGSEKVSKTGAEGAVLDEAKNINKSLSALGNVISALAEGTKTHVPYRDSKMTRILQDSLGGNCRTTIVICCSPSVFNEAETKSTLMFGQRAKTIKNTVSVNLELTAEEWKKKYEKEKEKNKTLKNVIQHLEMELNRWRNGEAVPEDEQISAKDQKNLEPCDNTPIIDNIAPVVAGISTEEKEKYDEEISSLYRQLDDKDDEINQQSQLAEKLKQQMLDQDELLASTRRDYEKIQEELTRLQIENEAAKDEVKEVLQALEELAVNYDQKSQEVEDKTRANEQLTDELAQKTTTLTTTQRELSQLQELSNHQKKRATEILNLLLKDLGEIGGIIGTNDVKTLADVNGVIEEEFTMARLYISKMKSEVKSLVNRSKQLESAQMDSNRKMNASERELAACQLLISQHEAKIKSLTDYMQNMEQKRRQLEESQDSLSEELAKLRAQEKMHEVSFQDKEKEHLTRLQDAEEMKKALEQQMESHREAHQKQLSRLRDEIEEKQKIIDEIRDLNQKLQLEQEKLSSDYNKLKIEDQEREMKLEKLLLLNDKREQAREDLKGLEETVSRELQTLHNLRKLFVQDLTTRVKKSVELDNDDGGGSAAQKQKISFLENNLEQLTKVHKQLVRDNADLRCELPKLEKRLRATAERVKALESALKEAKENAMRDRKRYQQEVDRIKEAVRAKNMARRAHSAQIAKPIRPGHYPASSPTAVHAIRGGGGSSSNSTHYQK
In words: Inhibition of human Kif5C ATPase activity by pyruvate kinase/lactate dehydrogenase-linked assay. The method in brief:
(§3)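 HsKif5A or HsKif5C ATPase measured with the same pyruvate kinase/lactate dehydrogenase-linked format, at 25 °C in ACES buffer pH 6.9 with up to 2.0% DMSO. Concentrations were run in triplicate.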

Test [4] has as its system HeLa. In words: Induction of monoastral spindle formation in human HeLa cells at 25 uM after 8 hrs by immunofluorescence assay. The test is classed as functional, cell-based. The method in brief: (§4)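 HeLa cells grown in D-MEM with 10% fetal calf serum on poly-D-lysine-coated coverslips and allowed to adhere at least 36 h. Compounds were diluted in medium from 25 mM DMSO stocks and applied for 8 h. Cells were fixed in 2% paraformaldehyde, permeabilized with 0.2% Triton X-100, and stained for β-tubulin and centromeres, with DAPI for DNA. Mitotic cells with monoastral versus bipolar spindles were counted by epifluorescence microscopy.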

The target in test [5] is T4, Kinesin heavy chain isoform 5A (Homo sapiens, UniProt Q12840).
T4 sequence (Q12840 whole entry): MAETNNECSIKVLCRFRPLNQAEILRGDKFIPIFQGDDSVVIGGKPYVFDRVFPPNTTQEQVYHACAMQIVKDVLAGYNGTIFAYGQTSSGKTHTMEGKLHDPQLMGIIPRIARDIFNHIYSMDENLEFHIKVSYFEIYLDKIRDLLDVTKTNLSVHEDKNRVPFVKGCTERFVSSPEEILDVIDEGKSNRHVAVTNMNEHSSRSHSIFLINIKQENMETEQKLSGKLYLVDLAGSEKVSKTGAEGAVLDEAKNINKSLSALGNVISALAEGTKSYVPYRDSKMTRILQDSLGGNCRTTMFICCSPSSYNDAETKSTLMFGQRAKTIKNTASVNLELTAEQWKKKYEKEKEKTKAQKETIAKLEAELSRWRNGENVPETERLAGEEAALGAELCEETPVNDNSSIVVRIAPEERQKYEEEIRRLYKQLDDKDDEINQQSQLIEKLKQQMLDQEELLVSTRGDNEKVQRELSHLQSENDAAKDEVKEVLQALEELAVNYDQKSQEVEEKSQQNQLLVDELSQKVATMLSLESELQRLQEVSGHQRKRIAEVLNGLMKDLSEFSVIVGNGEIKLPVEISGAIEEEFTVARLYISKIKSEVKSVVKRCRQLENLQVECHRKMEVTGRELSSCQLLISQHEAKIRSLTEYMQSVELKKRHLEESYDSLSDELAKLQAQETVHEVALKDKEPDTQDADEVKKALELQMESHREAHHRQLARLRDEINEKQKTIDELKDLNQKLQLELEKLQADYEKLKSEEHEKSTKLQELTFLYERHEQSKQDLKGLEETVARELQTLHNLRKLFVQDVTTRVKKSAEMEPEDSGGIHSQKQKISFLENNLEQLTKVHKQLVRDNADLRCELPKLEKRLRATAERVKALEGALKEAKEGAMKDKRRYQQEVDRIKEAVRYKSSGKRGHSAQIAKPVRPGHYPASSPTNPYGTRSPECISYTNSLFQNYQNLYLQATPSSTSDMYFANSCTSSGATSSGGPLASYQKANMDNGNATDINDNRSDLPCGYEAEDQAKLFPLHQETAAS
Briefly: Inhibition of human Kif5A ATPase activity by pyruvate kinase/lactate dehydrogenase-linked assay. In outline:
as §3

Test [6] concerns DU-145. In words: Growth inhibition of human DU145 cells after 2 days by MTT assay. The test is classed as functional. The method in brief: (§5)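 DU145 or HT29 cells in RPMI 1640 with 10% heat-inactivated FBS, 37 °C, 5% CO2. Seeded at 3 × 10^3 cells/well, exposed to a range of compound concentrations in duplicate for two days. Read-out was MTT-type tetrazolium dye for up to 4 h, overnight solubilization of formazan, then OD at 570 nm. GI50 was derived.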

The subject of test [7] is HT-29. Briefly: Growth inhibition of human HT-29 cells after 2 days by MTT assay. The test is classed as functional. The method in brief:
as §5

Test [8] relates to DU-145. In words: Selectivity ratio of GI50 for human DU145 cells to GI50 for human HT29 cells. The test is classed as functional.
The test system of test [9] is HeLa. In words: Induction of monoastral spindle formation in human HeLa cells at 50 uM after 8 hrs by immunofluorescence assay. It counts as functional. In outline:
as §4

For test [10], the system named is HeLa. Briefly: Induction of monoastral spindle formation in human HeLa cells assessed as interphase cells with cortical MT bundles at 25 uM after 8 hrs by immunofluorescence assay. It counts as functional, cell-based.
In test [11] the test system is HeLa. In words: Induction of monoastral spindle formation in human HeLa cells assessed as cells with misaligned chromosomes at 25 uM after 8 hrs by immunofluorescence assay. The test is classed as functional, cell-based.

Active and inactive are the calls of the source. No cut-off for these calls is given here.

For the compound `COC(=O)c1c(C)oc2c1cc(NS(=O)(=O)c1ccc(C(=O)O)cc1)c1ccccc12`, in [1] (concentration not given here), the inhibition came to 80%. In addition, the IC50 in [2] (read-out: IC50) was 79.1 µM; in test [3], “Not Active”; in test [5] it was “Not Active”. For the same compound, in [4], the result was inactive. Moreover, the GI50 result in test [6] and in [7] was “inactive” in each case.
Compound `Cc1ccsc1CCN1C(=S)N(c2ccc(F)cc2)C(=O)C1CC(=O)Nc1ccc(F)cc1` (stereo unspecified) displayed an inhibition in test [1] (concentration not given here) of 80%. The IC50 was 0.6 µM in test [2] (read-out: IC50), “Not Active” in test [3] and “Not Active” in [5]. In [4], the outcome was Active. Moreover, the GI50 was determined as 31 µM in [6] (DU-145, 48 h) and 16.7 µM in test [7] (HT-29, 48 h). Also, the RatioGI50 in test [8] was determined as 2.
Regarding `Cc1cc(F)ccc1S(=O)(=O)N(C(=O)C1CCCCC1)c1ccc2oc(=O)sc2c1`, in test [2], the half-maximal inhibitory concentration (IC50) entry is “Not Active”. Moreover, the result in test [4] was inactive. In addition, the GI50 in test [6] (DU-145, 48 h) is 41.2 µM; in test [7] (HT-29, 48 h), 19.4 µM.
On to `COc1ccc(N2C(=O)C(CC(=O)Nc3ccccc3)N(CCc3cccs3)C2=S)cc1` (stereo unspecified), for which the inhibition in test [1] (concentration not given here) came out at 60%. Besides, the results for the IC50 in test [2] (read-out: IC50), in test [3] and in [5] were 1 µM, “Not Active” and “Not Active”, respectively. For the same compound, the GI50 in test [6] (DU-145, 48 h) came out at 34.3 µM; in [7] (HT-29, 48 h), 17.7 µM. Besides, the Activity in test [9] amounted to 50%. The RatioGI50 in test [8] is given as 2.
Consider `O=C(O)CSc1cc(NS(=O)(=O)c2ccc(C(=O)O)cc2)c2ccccc2c1O`, for which, in test [2], the concentration for half-maximal inhibition (IC50) entry is given as “Not Active”. The GI50 in test [6] (DU-145, 48 h) was determined as 21 µM; in test [7] (HT-29, 48 h), 4.4 µM. Besides, the result in test [10] was Active.
As to `COc1ccc(NC(=O)CC2C(=O)N(c3ccccc3)C(=S)N2CCc2sccc2C)cc1` (stereo unspecified), in test [1] (concentration not given here), the inhibition amounted to 60%. The IC50 is 2.4 µM in [2] (read-out: IC50), “Not Active” in test [3] and “Not Active” in test [5]. Further, the concentration for 50% growth inhibition (GI50) in [6] (DU-145, 48 h) was determined as 42.3 µM; in test [7] (HT-29, 48 h), 19.6 µM. Also, in [8], the RatioGI50 was found to be 2.
`Cc1ccc(-n2c(=O)[nH]c3c(C(N)=O)nc(-c4ccc(F)cc4F)nc32)cc1C`: the inhibition in [1] (concentration not given here) worked out at 60%. The IC50 in test [2] (read-out: IC50) was 41.5 µM; in test [3] (read-out: IC50), 50 µM; in [5] (read-out: IC50), 50 µM. Further, the outcome in [4] was inactive. In addition, the GI50 in test [6] (DU-145, 48 h) was determined as 8.7 µM; in test [7] (HT-29, 48 h) it was 9.3 µM.
In test [1] (concentration not given here), `Cc1ccc2c(c1)-c1cc(C)nn1C(c1ccccc1F)N2` (stereo unspecified) displayed an inhibition of 60%. Besides, the IC50 in test [2] (read-out: IC50) was 6.3 µM; in [3], “Not Active”; in [5], “Not Active”. The result in [4] was inactive. In addition, the GI50 entry in test [6] and in test [7] was “inactive” throughout.
As for `COC(=O)c1c(NC(=O)c2ccccc2Br)sc(C)c1C`, the inhibition result in [1] is “inactive”. For the same compound, the GI50 in [6] (DU-145, 48 h) was more than 100 µM; in [7] (HT-29, 48 h), 33.7 µM. In addition, in [11], the result was Active.
